# System: U2OS
# Assay: Multiplex assay against U2OS
# Type: toxicity, cell-based
# Conditions: human
# Outline: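 Compound was added to live cells that had been stained at seeding with Hoechst33342, BioTracker Green Microtubule Cytoskeleton Dye, MitoTracker Red and Annexin V Alexa Fluor 680, and imaging followed on a CQ1 microscope at 37°C and 5% CO2. CellPathfinder machine-learning gating divided cells into Hoechst high-intensity objects or normal cells, normal cells into healthy, pyknosed or fragmented nuclei, and pyknosed cells into mitotic or apoptotic. Tubulin, mitochondrial-mass and membrane-permeability phenotypes are per cents of healthy-nucleus cells.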
# [1] = 12 h, 1 µM, compound concentration 1 uM, replicate 1
# [2] = 12 h, 1 µM, compound concentration 1 uM, replicate 2
# [3] = 12 h, 10 µM, compound concentration 10 uM, replicate 1
# [4] = 12 h, 10 µM, compound concentration 10 uM, replicate 2
# [5] = 24 h, 1 µM, compound concentration 1 uM, replicate 1
# [6] = 24 h, 1 µM, compound concentration 1 uM, replicate 2
# [7] = 24 h, 10 µM, compound concentration 10 uM, replicate 1
# [8] = 24 h, 10 µM, compound concentration 10 uM, replicate 2
# [9] = 48 h, 1 µM, compound concentration 1 uM, replicate 1
# [10] = 48 h, 1 µM, compound concentration 1 uM, replicate 2
# [11] = 48 h, 10 µM, compound concentration 10 uM, replicate 1
# [12] = 48 h, 10 µM, compound concentration 10 uM, replicate 2
smiles,measurement,setting,value
CSc1ccccc1N1CCN(CCCCCC(=O)NC2CCCc3ccccc32)CC1.Cl (configuration not stated),Population Apoptotic (%),[1],62%
same,Population Fragmented Nuclei (%),[1],22%
same,Population Healthy Nuclei (%),[1],61%
same,Population Hoechst High Intensity Objects (%),[1],9%
same,Population Membrane Permeable-Phenotype (%),[1],73%
same,Population Mitochondria Different-Phenotype (%),[1],71%
same,Population Mitotic Cells (%),[1],37%
same,Population Normal (%),[1],90%
same,Population Pyknosed Nuclei (%),[1],15%
same,Population Tubulin-Different-Phenotype (%),[1],88%
same,Total Cell Count,[1],222
same,Population Apoptotic (%),[2],36%
same,Population Fragmented Nuclei (%),[2],24%
same,Population Healthy Nuclei (%),[2],63%
same,Population Hoechst High Intensity Objects (%),[2],3%
same,Population Membrane Permeable-Phenotype (%),[2],51%
same,Population Mitochondria Different-Phenotype (%),[2],85%
same,Population Mitotic Cells (%),[2],63%
same,Population Normal (%),[2],96%
same,Population Pyknosed Nuclei (%),[2],11%
same,Population Tubulin-Different-Phenotype (%),[2],72%
same,Total Cell Count,[2],101
same,Population Apoptotic (%),[3],70%
same,Population Fragmented Nuclei (%),[3],41%
same,Population Healthy Nuclei (%),[3],39%
same,Population Hoechst High Intensity Objects (%),[3],8%
same,Population Membrane Permeable-Phenotype (%),[3],67%
same,Population Mitochondria Different-Phenotype (%),[3],90%
same,Population Mitotic Cells (%),[3],29%
same,Population Normal (%),[3],91%
same,Population Pyknosed Nuclei (%),[3],18%
same,Population Tubulin-Different-Phenotype (%),[3],96%
same,Total Cell Count,[3],221
same,Population Apoptotic (%),[4],84%
same,Population Fragmented Nuclei (%),[4],23%
same,Population Healthy Nuclei (%),[4],55%
same,Population Hoechst High Intensity Objects (%),[4],4%
same,Population Membrane Permeable-Phenotype (%),[4],60%
same,Population Mitochondria Different-Phenotype (%),[4],92%
same,Population Mitotic Cells (%),[4],16%
same,Population Normal (%),[4],95%
same,Population Pyknosed Nuclei (%),[4],21%
same,Population Tubulin-Different-Phenotype (%),[4],98%
same,Total Cell Count,[4],125
same,Population Apoptotic (%),[5],54%
same,Population Fragmented Nuclei (%),[5],22%
same,Population Healthy Nuclei (%),[5],60%
same,Population Hoechst High Intensity Objects (%),[5],6%
same,Population Membrane Permeable-Phenotype (%),[5],63%
same,Population Mitochondria Different-Phenotype (%),[5],63%
same,Population Mitotic Cells (%),[5],45%
same,Population Normal (%),[5],94%
same,Population Pyknosed Nuclei (%),[5],17%
same,Population Tubulin-Different-Phenotype (%),[5],75%
same,Total Cell Count,[5],250
same,Population Apoptotic (%),[6],58%
same,Population Fragmented Nuclei (%),[6],25%
same,Population Healthy Nuclei (%),[6],58%
same,Population Hoechst High Intensity Objects (%),[6],2%
same,Population Membrane Permeable-Phenotype (%),[6],46%
same,Population Mitochondria Different-Phenotype (%),[6],74%
same,Population Mitotic Cells (%),[6],41%
same,Population Normal (%),[6],97%
same,Population Pyknosed Nuclei (%),[6],15%
same,Population Tubulin-Different-Phenotype (%),[6],63%
same,Total Cell Count,[6],111
same,Population Apoptotic (%),[7],89%
same,Population Fragmented Nuclei (%),[7],44%
same,Population Healthy Nuclei (%),[7],28%
same,Population Hoechst High Intensity Objects (%),[7],6%
same,Population Membrane Permeable-Phenotype (%),[7],79%
same,Population Mitochondria Different-Phenotype (%),[7],81%
same,Population Mitotic Cells (%),[7],10%
same,Population Normal (%),[7],93%
same,Population Pyknosed Nuclei (%),[7],26%
same,Population Tubulin-Different-Phenotype (%),[7],91%
same,Total Cell Count,[7],219
same,Population Apoptotic (%),[8],94%
same,Population Fragmented Nuclei (%),[8],19%
same,Population Healthy Nuclei (%),[8],44%
same,Population Hoechst High Intensity Objects (%),[8],10%
same,Population Membrane Permeable-Phenotype (%),[8],90%
same,Population Mitochondria Different-Phenotype (%),[8],56%
same,Population Mitotic Cells (%),[8],5%
same,Population Normal (%),[8],89%
same,Population Pyknosed Nuclei (%),[8],37%
same,Population Tubulin-Different-Phenotype (%),[8],97%
same,Total Cell Count,[8],112
same,Population Apoptotic (%),[9],64%
same,Population Fragmented Nuclei (%),[9],25%
same,Population Healthy Nuclei (%),[9],53%
same,Population Hoechst High Intensity Objects (%),[9],8%
same,Population Membrane Permeable-Phenotype (%),[9],42%
same,Population Mitochondria Different-Phenotype (%),[9],56%
same,Population Mitotic Cells (%),[9],35%
same,Population Normal (%),[9],91%
same,Population Pyknosed Nuclei (%),[9],21%
same,Population Tubulin-Different-Phenotype (%),[9],50%
same,Total Cell Count,[9],272
same,Population Apoptotic (%),[10],95%
same,Population Fragmented Nuclei (%),[10],28%
same,Population Healthy Nuclei (%),[10],52%
same,Population Hoechst High Intensity Objects (%),[10],5%
same,Population Membrane Permeable-Phenotype (%),[10],41%
same,Population Mitochondria Different-Phenotype (%),[10],63%
same,Population Mitotic Cells (%),[10],4%
same,Population Normal (%),[10],94%
same,Population Pyknosed Nuclei (%),[10],18%
same,Population Tubulin-Different-Phenotype (%),[10],44%
same,Total Cell Count,[10],137
same,Population Apoptotic (%),[11],98%
same,Population Fragmented Nuclei (%),[11],43%
same,Population Healthy Nuclei (%),[11],18%
same,Population Hoechst High Intensity Objects (%),[11],15%
same,Population Membrane Permeable-Phenotype (%),[11],77%
same,Population Mitochondria Different-Phenotype (%),[11],33%
same,Population Mitotic Cells (%),[11],1%
same,Population Normal (%),[11],84%
same,Population Pyknosed Nuclei (%),[11],38%
same,Population Tubulin-Different-Phenotype (%),[11],75%
same,Total Cell Count,[11],232
same,Population Apoptotic (%),[12],100%
same,Population Fragmented Nuclei (%),[12],25%
same,Population Healthy Nuclei (%),[12],20%
same,Population Hoechst High Intensity Objects (%),[12],11%
same,Population Membrane Permeable-Phenotype (%),[12],85%
same,Population Mitochondria Different-Phenotype (%),[12],45%
same,Population Mitotic Cells (%),[12],0%
same,Population Normal (%),[12],88%
same,Population Pyknosed Nuclei (%),[12],54%
same,Population Tubulin-Different-Phenotype (%),[12],95%
same,Total Cell Count,[12],109
